Experimental data of several laboratories.
Lines come from different studies, so protocols differ.
HDAC2: Histone deacetylase 2 (HDAC2, Homo sapiens, UniProt Q92769)
HTR2A: 5-hydroxytryptamine receptor 2A (HTR2A, Homo sapiens, UniProt P28223)
PPO3: PPO3 (Agaricus bisporus, UniProt C7FF04)

SMILES	target	test	IC50
CN(C)C(=O)c1cc2cnc(Nc3ccc(N4CCNCC4)cn3)nc2n1C1CCCC1	3',5'-cyclic-AMP phosphodiesterase 4A (PDE4A, Homo sapiens, UniProt P27815)	enzyme activity, inhibitor, TR-FRET	0.25 µM
O=C(NO)c1cncc(OS(=O)(=O)Oc2ccc(-n3ccnc3)cc2)c1	HDAC2	enzyme activity, inhibitor, fluorescence	1.37 µM
NCC1Cc2cc(F)ccc2N(C(=O)Cc2cc(F)ccc2Br)C1 (stereo not drawn)	HTR2A	calcium signal, antagonist	1.16 µM
CCc1c(C)nc(-c2ccc(Cl)s2)nc1Nc1ccc(CC(=O)O)cc1	cGMP-specific 3',5'-cyclic phosphodiesterase (PDE5A, Homo sapiens, UniProt O76074)	enzyme activity, inhibitor, FP	~154 µM
Cc1ccc(-c2cc(-c3ccc(-c4cc(-c5ccc(C)cc5)nc(N)n4)cc3)nc(N)n2)cc1	PPO3	enzyme activity, inhibitor, absorbance	37.2 µM
CN(C(=O)c1cn[nH]n1)C1CCN(CCc2cccc(Cl)c2Cl)C1 (stereo not drawn)	HTR2A	calcium signal, antagonist	0.907 µM
O=C(/C=C/c1cccc(OS(=O)(=O)Oc2ccc(C(F)(F)F)cc2)c1)NO	HDAC2	enzyme activity, inhibitor, fluorescence	0.45 µM
Nc1nc(-c2ccc(F)cc2)cc(-c2ccc(-c3cc(-c4ccc(F)cc4)nc(N)n3)cc2)n1	PPO3	enzyme activity, inhibitor, absorbance	46 µM
CC(C)C(N)CCN(C)C(=O)C(=O)Nc1cc2ccccc2cc1Cl (stereo not drawn)	HTR2A	calcium signal, antagonist	15.7 µM
C#Cc1ccc2c(=O)[nH]nc(Cc3ccc(F)c(C(=O)N4CCN(C(=O)C=C)CC4)c3)c2c1	Poly [ADP-ribose] polymerase 1 (PARP1, Homo sapiens, UniProt P09874)	enzyme activity, inhibitor	0.85 µM
O=C(c1cc(C2CCNC2)[nH]n1)N1CCC(c2cccc(Cl)c2)C1 (stereo not drawn)	HTR2A	calcium signal, antagonist	19.3 µM
Nc1ccc(-c2cc(-c3ccc(-c4cc(-c5ccc(N)cc5)nc(N)n4)cc3)nc(N)n2)cc1	PPO3	enzyme activity, inhibitor, absorbance	12.4 µM
